According to PMC8592256 (Nature structural & molecular biology, 2021):

Assays:
Type in all cases: binding
[1] = test system: human katanin AAA domain variability hotspot mutant constructs (L214C, T253N, A419L, T422K etc.); test: DSF, katanin AAA domain variability hotspot mutants
In short: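 Human katanin constructs (AAA domain aa 171–491, or aa 111–491; WT or mutants) were expressed in E. coli Rosetta (DE3) pLysS and purified by MBP-affinity, protease tag cleavage, anion exchange and gel filtration. Protein was 8 μM in 20 mM HEPES.Na, 120 mM NaCl, 5 mM MgCl2, 1 mM TCEP, 10 mM (NH4)2SO4, pH 7.5, with SYPRO Orange. Ligand was ADP 1 mM or compound 50–500 μM, in 5% DMSO final. Tm was taken as the minimum of the first derivative of fluorescence versus temperature.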

[2] = target: T1, HS-VPS4B-WT (Homo sapiens, UniProt O75351); test: DSF, HS-VPS4B-WT; details: ADP 1 mM; WT and Asp-to-Cys mutant to a similar extent
T1 sequence (O75351 1-444): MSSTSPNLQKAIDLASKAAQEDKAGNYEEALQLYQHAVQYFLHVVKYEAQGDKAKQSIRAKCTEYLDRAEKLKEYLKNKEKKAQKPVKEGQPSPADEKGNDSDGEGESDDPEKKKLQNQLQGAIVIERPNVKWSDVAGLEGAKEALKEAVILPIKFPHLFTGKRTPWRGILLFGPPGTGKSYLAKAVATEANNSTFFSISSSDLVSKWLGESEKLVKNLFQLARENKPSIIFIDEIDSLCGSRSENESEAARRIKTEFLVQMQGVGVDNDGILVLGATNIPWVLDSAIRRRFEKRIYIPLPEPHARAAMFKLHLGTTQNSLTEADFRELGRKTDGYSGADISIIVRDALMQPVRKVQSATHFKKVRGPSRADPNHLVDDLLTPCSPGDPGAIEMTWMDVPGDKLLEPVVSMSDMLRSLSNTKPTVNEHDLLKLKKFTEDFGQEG
In short: (§1)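 FIGL1 and HS-VPS4B (WT and Asp-to-Cys mutant) were scanned at 8 μM protein, with or without ADP 1 mM, in 20 mM HEPES.Na, 120 mM NaCl, 5 mM MgCl2, 1 mM TCEP, 10 mM (NH4)2SO4, pH 7.5. Buffer contained SYPRO Orange and 5% DMSO final. Melting temperature was taken from the minimum of the first derivative of the fluorescence–temperature curve. ΔTm was relative to the no-ADP control.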

[3] = target: T2, FIGL1-WT (Homo sapiens, UniProt Q6PIW4); test: DSF, FIGL1-WT; details: ADP 1 mM; WT and Asp-to-Cys mutant to a similar extent
T2 sequence (Q6PIW4 288-674): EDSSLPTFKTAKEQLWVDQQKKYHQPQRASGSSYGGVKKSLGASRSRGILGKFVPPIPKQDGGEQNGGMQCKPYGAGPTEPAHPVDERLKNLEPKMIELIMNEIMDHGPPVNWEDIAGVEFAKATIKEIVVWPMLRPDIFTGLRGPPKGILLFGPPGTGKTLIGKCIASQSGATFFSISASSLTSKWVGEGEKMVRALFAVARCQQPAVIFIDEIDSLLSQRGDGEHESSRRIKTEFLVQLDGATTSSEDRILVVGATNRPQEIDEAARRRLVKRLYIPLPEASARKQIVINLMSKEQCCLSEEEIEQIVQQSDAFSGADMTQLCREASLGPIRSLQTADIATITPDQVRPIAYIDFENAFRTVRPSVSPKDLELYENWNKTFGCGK
In short: as §1

| increase in thermal stability on ADP binding [2] | increase in thermal stability on ADP binding [3] | effect of mutation on compound binding (DSF) ([1]; three of the four variability hotspot mutations, compound 500 μM) | Compound | shift in melting temperature (ΔTm) ([1]; ADP 1 mM, five alleles with mutations at the variability hotspots) |
| --- | --- | --- | --- | --- |
| approximately +5 °C | ~+3 °C | – | Nc1ncnc2c1ncn2[C@@H]1O[C@H](COP(=O)(O)OP(=O)(O)O)[C@@H](O)[C@H]1O [ADP, adenosine 5’-diphosphate] | +4 to +6 °C |
| – | – | reduced compound binding | Nc1nc2c(-c3ccccc3)cccn2n1 [compound 1, 8-phenyl-triazolopyridine-2-amine] | – |
